Source: ChEMBL document CHEMBL4346661, “Design, synthesis and evaluation of novel diaryl-1,5-diazoles derivatives bearing morpholine as potent dual COX-2/5-LOX inhibitors and antitumor agents” (Eur J Med Chem, 2019)
Calls of active or inactive are those of the source. The rule behind the calls is not given here.

Columns and labels:
B16-F10 [1] = test: Antiproliferative activity against mouse B16F10 cells incubated for 48 hrs by MTT assay; format: functional, cell-based; conditions: B16-F10, 48 h
Procedure, shortened: (§1)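 MTT assay on F10 (murine melanoma), HeLa, A549, MCF-7 and 293T (human renal epithelium) cells. IC50 given as mean ± SD of three independent experiments.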

HeLa = test: Antiproliferative activity against human HeLa cells incubated for 48 hrs by MTT assay; format: functional, cell-based; procedure, shortened: as §1
A549 = test: Antiproliferative activity against human A549 cells incubated for 48 hrs by MTT assay; format: functional, cell-based; conditions: A549, 48 h; procedure, shortened: as §1
MCF7 = test: Antiproliferative activity against human MCF7 cells incubated for 48 hrs by MTT assay; format: functional, cell-based; conditions: MCF7, 48 h; procedure, shortened: as §1
HEK-293T = test: Antiproliferative activity against human 293T cells incubated for 48 hrs by MTT assay; format: cell-based; procedure, shortened: as §1
[2] = target: T1, Prostaglandin G/H synthase 2 (Homo sapiens, UniProt P35354); test: Inhibition of COX2 (unknown origin) using arachidonic acid as substrate incubated for 10 mins by Ellman's reagent based COX-1/COX-2 ELISA assay
T1 sequence (P35354 whole entry): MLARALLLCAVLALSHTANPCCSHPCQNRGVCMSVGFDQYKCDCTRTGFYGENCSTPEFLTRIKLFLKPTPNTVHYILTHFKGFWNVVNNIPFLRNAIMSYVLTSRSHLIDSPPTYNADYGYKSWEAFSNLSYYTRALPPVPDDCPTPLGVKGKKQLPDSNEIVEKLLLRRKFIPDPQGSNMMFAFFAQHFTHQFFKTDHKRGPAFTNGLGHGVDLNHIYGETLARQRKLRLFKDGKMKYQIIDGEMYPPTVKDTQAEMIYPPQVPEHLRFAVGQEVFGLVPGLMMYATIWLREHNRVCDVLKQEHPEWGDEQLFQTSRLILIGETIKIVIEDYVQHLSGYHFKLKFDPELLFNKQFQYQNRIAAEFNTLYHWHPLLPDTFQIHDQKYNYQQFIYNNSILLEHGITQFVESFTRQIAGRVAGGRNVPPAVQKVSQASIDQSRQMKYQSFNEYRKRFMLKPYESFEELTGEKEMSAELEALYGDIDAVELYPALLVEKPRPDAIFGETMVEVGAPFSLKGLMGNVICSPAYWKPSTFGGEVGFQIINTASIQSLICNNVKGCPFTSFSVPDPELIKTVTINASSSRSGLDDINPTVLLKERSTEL

[3] = target: Prostaglandin G/H synthase 1 (Homo sapiens, UniProt P23219); test: Inhibition of COX1 (unknown origin) using arachidonic acid as substrate incubated for 10 mins by Ellman's reagent based COX-1/COX-2 ELISA assay
Homo sapiens = species: Homo sapiens; test: Selectivity index, ratio of IC50 for COX1 (unknown origin) to IC50 for COX2 (unknown origin)
Procedure, shortened: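 Ratio of COX-1 IC50 to COX-2 IC50, from human COX-1 and human COX-2 inhibitor screening assay kits. Each IC50 is the concentration giving 50% enzyme inhibition, taken as the mean of four determinations.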

[4] = Inhibition of 5-LOX assessed as calcium ionophore A23187-stimulated LTB4 production preincubated for 30 mins followed by calcium ionophore A23187 addition and measured after 30 mins by ELISA
B16-F10 [5] = test: Inhibition of LPS-induced PGE2 production in mouse B16F10 cells at 6.25 uM incubated for 24 hrs by enzyme immunoassay; format: functional, cell-based
Procedure, shortened: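 F10 cells treated for 24 h alongside LPS (1 µg/ml), test agent at 6.25 µM. Supernatant collected by centrifugation and PGE2 measured with a PGE2 enzyme immunoassay (ELISA) kit. Mean ± SD of three independent experiments.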

B16-F10 [6] = test: Antitumor activity against mouse B16F10 cells implanted in nude mouse assessed as reduction in tumor size at 20 mg/kg, ip administered once per 2 days for 14 days by caliper method; format: functional
Procedure, shortened: (§2)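 Nude mice were given 5×10^6 F10 cells subcutaneously in the right flank. At about 100 mm3, 24 mice were randomized into four groups of vehicle or compound. Dosing was intraperitoneal every two days for two weeks. Tumor volume was recorded every other day. Tumors were excised and weighed after the last treatment, and body weight was monitored.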

B16-F10 [7] = test: Antitumor activity against mouse B16F10 cells implanted in nude mouse assessed as decrease in tumor weight at 20 mg/kg, ip administered once per 2 days for 14 days by caliper method relative to control; format: functional, organism-based; procedure, shortened: as §2

Prostaglandin G/H synthase 1, sequence (P23219 whole entry): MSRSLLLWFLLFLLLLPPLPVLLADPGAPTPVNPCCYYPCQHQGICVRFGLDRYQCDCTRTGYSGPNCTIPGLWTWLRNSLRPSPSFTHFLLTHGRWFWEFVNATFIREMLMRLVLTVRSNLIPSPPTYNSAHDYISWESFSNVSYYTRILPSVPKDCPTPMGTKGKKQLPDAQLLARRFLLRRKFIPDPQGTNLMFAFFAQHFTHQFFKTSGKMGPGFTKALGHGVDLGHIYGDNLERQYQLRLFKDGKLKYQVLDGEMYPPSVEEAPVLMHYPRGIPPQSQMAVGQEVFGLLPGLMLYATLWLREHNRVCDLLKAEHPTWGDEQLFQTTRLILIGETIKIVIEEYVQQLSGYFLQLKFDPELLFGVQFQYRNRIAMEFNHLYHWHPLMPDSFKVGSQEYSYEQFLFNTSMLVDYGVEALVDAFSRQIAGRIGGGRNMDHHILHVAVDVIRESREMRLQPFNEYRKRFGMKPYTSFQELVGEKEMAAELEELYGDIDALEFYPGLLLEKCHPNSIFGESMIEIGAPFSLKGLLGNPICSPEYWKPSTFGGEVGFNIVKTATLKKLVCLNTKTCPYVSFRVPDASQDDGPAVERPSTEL

IC50 (B16-F10 [1]) [µM]	IC50 (HeLa) [µM]	IC50 (A549) [µM]	IC50 (MCF7) [µM]	IC50 [2] [µM]	IC50 [3] [µM]	Ratio IC50 (Homo sapiens)	IC50 [4] [µM]	SMILES	IC50 (HEK-293T) [µM]	inhibition (B16-F10 [5])	Activity (B16-F10 [6]) [mm3]	Activity (B16-F10 [7])
13.9	14.8	15.4	12.5	0.21 to 0.22	29.4	140	0.87	NS(=O)(=O)c1ccc(-n2nc(C(=O)N3CCSCC3)cc2-c2cccc(Cl)c2)cc1	191	–	–	–
8.16	9.94	10.2	9.25	0.19	30.8	162	0.71	NS(=O)(=O)c1ccc(-n2nc(C(=O)N3CCSCC3)cc2-c2ccc(C(F)(F)F)cc2)cc1	136	–	–	–
> 100	> 100	> 100	15.8	0.16	–	–	1.01	NS(=O)(=O)c1ccc(-n2nc(C(=O)NCCN3CCOCC3)cc2-c2ccc(F)cc2)cc1	112	–	–	–
10.3	13.2	14.5	14.4	0.19	–	–	1.32	NS(=O)(=O)c1ccc(-n2nc(C(=O)N3CCSCC3)cc2-c2cccc(F)c2)cc1	176	–	–	–

The remaining lines, values behind:

SMILES	IC50 (B16-F10 [1]) [µM]	IC50 (HeLa) [µM]	IC50 (A549) [µM]	IC50 (MCF7) [µM]	IC50 [2] [µM]	IC50 [3] [µM]	Ratio IC50 (Homo sapiens)	IC50 [4] [µM]	IC50 (HEK-293T) [µM]	inhibition (B16-F10 [5])	Activity (B16-F10 [6]) [mm3]	Activity (B16-F10 [7])
NS(=O)(=O)c1ccc(-n2nc(C(=O)OCCCN3CCOCC3)cc2-c2ccc(C(F)(F)F)cc2)cc1	14.4	29.8	15.2	14.7	0.21	28.5	136	0.75	179	–	–	–
Cc1ccc(-c2cc(C(F)(F)F)nn2-c2ccc(S(N)(=O)=O)cc2)cc1 [CELECOXIB]	13.3	–	11	12.6	–	–	–	–	97.9	Active	978.35	Active
COc1cccc(-c2cc(C(=O)N3CCOCC3)nn2-c2ccc(S(N)(=O)=O)cc2)c1	29.2	> 100	> 100	26	2.25	–	–	0.96	134	–	–	–
NS(=O)(=O)c1ccc(-n2nc(C(=O)OCCCN3CCOCC3)cc2-c2ccc(F)cc2)cc1	> 100	> 100	> 100	> 100	3.57	–	–	0.75	> 300	–	–	–
NS(=O)(=O)c1ccc(-n2nc(C(=O)N3CCOCC3)cc2-c2ccc(F)cc2)cc1	20.5	> 100	27.5	20	0.23	–	–	0.89	206	–	–	–
